The list is not random: actives were taken first. Their share in the collection is about 3.5%.
FLuc inh counter: Photinus pyralis luciferase inhibition counter-screen. 200,000 compounds, 1.5% hits. ATPLite firefly luciferase biochemical luminescence, 10 min. P08659. inhibition, % at 10 µM;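 active = inhibition above about 50% when tested at 10 µM, limit read from the data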
Target sequence (P08659 whole entry, looked up): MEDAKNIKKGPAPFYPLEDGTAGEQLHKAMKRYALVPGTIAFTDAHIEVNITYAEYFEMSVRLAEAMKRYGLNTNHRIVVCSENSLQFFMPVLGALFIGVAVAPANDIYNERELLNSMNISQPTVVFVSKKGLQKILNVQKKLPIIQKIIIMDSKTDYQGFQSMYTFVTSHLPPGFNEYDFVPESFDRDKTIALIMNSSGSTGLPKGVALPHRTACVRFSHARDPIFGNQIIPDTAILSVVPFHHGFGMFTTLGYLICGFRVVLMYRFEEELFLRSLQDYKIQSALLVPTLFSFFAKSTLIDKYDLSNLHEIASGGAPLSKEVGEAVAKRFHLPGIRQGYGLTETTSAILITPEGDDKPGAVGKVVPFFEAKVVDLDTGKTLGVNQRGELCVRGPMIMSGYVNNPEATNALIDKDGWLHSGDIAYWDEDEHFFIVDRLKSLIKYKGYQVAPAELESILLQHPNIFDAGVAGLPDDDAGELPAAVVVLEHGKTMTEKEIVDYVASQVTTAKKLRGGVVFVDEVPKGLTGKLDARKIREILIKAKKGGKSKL
Pf gamet viab: kills late stage P. falciparum gametocytes; P. falciparum stage V gametocytes, ATP luminescence, 24 h; inhibition, % at 10.9 µM; 150,000 compounds, 0.065% hits; AID 743093;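 active = inhibition above the mean plus 3 SD of compounds within the control limits, set per campaign, cut at about 38% in these data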;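 note: 0% = DMSO wells and 100% = medium only without gametocytes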
NF-kB neuron act: raises NF-kB expression in human neuronal cells; NF-kB reporter expression; stronger effect = higher value; fold change at 12.5 µM; 190,000 compounds, 1.6% hits; in the data active = fold change above about 3.3
FLuc stim CS: firefly luciferase counter-screen for stimulation assays; activation factor at 10 µM; 200,000 tested, under 10 active; ATPlite luciferase biochemical, luminescence, 10 min; 0 = ATP-free wells, 1 = DMSO control;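 active = luciferase activation factor, scaled between plate controls, of at least 2 with compound at 10 µM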
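System: cell-free luciferase reagent; medium: PBS as buffer for the ATP substrate; doses: test compounds dosed from 2 mM stocks in 100% DMSO; incubation: 10 min, room temperature; measured by: luminescence from luciferase reaction; read-out: luciferase activation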
STAT1 act: activators of IFN-gamma induced STAT1 signaling; NIH 3T3 STAT1-luciferase reporter, luminescence; 100% = IFN-gamma alone, no compound; activation (% of control), % at 5.5 µM; 200,000 compounds, 2.6% hits; AID 932;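 active = activation above the screen-wide mean activation plus 3 SD, cut at about 130% in these data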;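 note: raw ratio to IFN-gamma control signal so 100% means no change and 0% no light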
APP 5'UTR act: APP 5'UTR luciferase reporter activation | SH-SY5Y APP 5'UTR luciferase reporter, luminescence; zero percent = DMSO vehicle wells | 190,000 compounds, 1% hits | activation, % at 2 µM;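 active = activation above a set limit, based on mean plus 3 SD of controls, cut at about 140% in these data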
* marks the source's active call; other numbers are inactive results.

`CC(=O)c1cccc(NC(=O)COC(=O)COc2c(Cl)cc(Cl)c3ccc(C)nc23)c1` gave FLuc inh counter -4, Pf gamet viab 6, NF-kB neuron act 1.1, FLuc stim CS 1, STAT1 act 89 and APP 5'UTR act -13.
Cc1cccc(NC(=S)NNC(=O)c2csc3c2CCCC3)c1 was read as FLuc inh counter 57*, NF-kB neuron act 1.9, FLuc stim CS 0.4, STAT1 act 115 and APP 5'UTR act 92.
For O=C1NC(=O)/C(=C/c2ccc(O)cc2)S1 the results were FLuc inh counter 27, NF-kB neuron act 1.9, FLuc stim CS 0.7, STAT1 act 130* and APP 5'UTR act 17.
`COc1ccc(CCNc2nnc(Sc3nnnn3-c3ccccc3)s2)cc1OC` gave FLuc inh counter -6, Pf gamet viab 3, NF-kB neuron act 3.7*, FLuc stim CS 1.1, STAT1 act 93 and APP 5'UTR act -94.
`O=C(Nc1ccc(-c2cn3ccccc3n2)cc1)c1ccco1` gave FLuc inh counter 86*, Pf gamet viab 3, NF-kB neuron act 2.4, FLuc stim CS 0.1, STAT1 act 144* and APP 5'UTR act 122.
O=C(Nc1ccc([N+](=O)[O-])cc1)c1cncc(Br)c1 was read as FLuc inh counter -4, Pf gamet viab 1, NF-kB neuron act 0.95, FLuc stim CS 1, STAT1 act 104 and APP 5'UTR act 14.
For CC1(C)Cc2nc3sc4c(SCC(=O)NCc5ccccc5)ncnc4c3cc2CO1 the results were FLuc inh counter 20, NF-kB neuron act 3.9*, FLuc stim CS 0.8, STAT1 act 129* and APP 5'UTR act -67.
`CN(c1ccc(C(=O)Nc2ccc3c(c2)OCO3)cc1)S(C)(=O)=O` gave Pf gamet viab -8.
`COc1cc(OC)c(OC)cc1CN1CCN(S(=O)(=O)c2ccc(F)cc2)CC1` gave FLuc inh counter -6, NF-kB neuron act 1.3, FLuc stim CS 1.1, STAT1 act 99 and APP 5'UTR act -15.
Screening COc1ccc(Cn2cnc3c(N)c(C)c(C)cc32)cc1 returned FLuc inh counter -6, Pf gamet viab -8, NF-kB neuron act 1, FLuc stim CS 1.1, STAT1 act 98 and APP 5'UTR act -5.
For Cc1cccc(NC(=O)c2ccc3c(Cl)c4c(nc3c2)CCCC4)n1 the results were FLuc inh counter 81*, Pf gamet viab -12, NF-kB neuron act 0.77, FLuc stim CS 0.2, STAT1 act 145* and APP 5'UTR act 160*.
Screening COCCCNc1nc2c(-c3ccc(Cl)cc3)nnn2c2ccccc12 returned FLuc inh counter -14, NF-kB neuron act 1.1, FLuc stim CS 1.1, STAT1 act 99 and APP 5'UTR act 4.
CCOC(=O)c1sc2nc3c(SCC(=O)O)cc(C(=O)c4ccccc4O)cn3c(=O)c2c1C was read as FLuc inh counter 79*, Pf gamet viab -2, NF-kB neuron act 1.1, FLuc stim CS 0.2, STAT1 act 95 and APP 5'UTR act 9.
Screening Cc1ccc(Cl)cc1NC(=O)CC1NC2CCCCC2NC1=O (configuration not stated) returned FLuc inh counter -4, Pf gamet viab -19, NF-kB neuron act 1.9, FLuc stim CS 1, STAT1 act 100 and APP 5'UTR act 5.
CCOC(=O)C(=O)c1cn(C2OCC(OC(C)=O)C(OC(C)=O)C2OC(C)=O)c2ccccc12 (configuration not stated) was read as FLuc inh counter -4, Pf gamet viab -26, NF-kB neuron act 1, FLuc stim CS 1, STAT1 act 99 and APP 5'UTR act -16.
For Cc1sc(NC(=O)c2ccc(F)cc2)c(CN2CCCCCC2)c1C the results were FLuc inh counter -2, Pf gamet viab 10, NF-kB neuron act 1.4, FLuc stim CS 1, STAT1 act 131* and APP 5'UTR act 46.
`C/C(=N/NC(=O)c1ccoc1C)c1ccc(NC(=O)C2CCCC2)cc1` gave FLuc inh counter -7, Pf gamet viab -30, NF-kB neuron act 1.2, FLuc stim CS 1.1, STAT1 act 136* and APP 5'UTR act 161*.
`CC1CC(C)CN(c2ncnc3c2cnn3Cc2ccc(Cl)cc2)C1` (configuration not stated) gave FLuc inh counter -9, NF-kB neuron act 0.86, FLuc stim CS 1.1, STAT1 act 97 and APP 5'UTR act -6.
`Cc1nc(C)c(-c2csc(Nc3cccc(O)c3)n2)s1` gave FLuc inh counter 32, Pf gamet viab -8, NF-kB neuron act 4.3*, FLuc stim CS 0.7, STAT1 act 95 and APP 5'UTR act 166*.
Screening C=CCn1c(C)cc(C2=NNC(=NC(C)(C)C)SC2)c1C returned FLuc inh counter 90*, Pf gamet viab -16, NF-kB neuron act 0.37, FLuc stim CS 0.1, STAT1 act 108 and APP 5'UTR act 128.

Bioassay records: PubChem BioAssay, several laboratories
